In ChEMBL document CHEMBL4251609, “Substrate-derived triazolo- and azapeptides as inhibitors of cathepsins K and S” (Eur J Med Chem, 2018) one finds inhibition, Activity and Ki data, which are given here for three molecules.

For test [1], the target named is Cathepsin S (Mus musculus) (UniProt O70370). The test is described as follows: Inhibition of cathepsin S in C57/Bl6 mouse spleen lysate using Z-Val-Leu-Arg-AMC as substrate at 100 uM preincubated for 30 mins followed by substrate addition. It is filed as subcellular.
Test [2] addresses Cathepsin B (Mus musculus) (UniProt P10605). The test is described as follows: Inhibition of cathepsin B in C57/Bl6 mouse spleen lysate using Z-Arg-Arg-AMC as substrate at 100 uM preincubated for 30 mins followed by substrate addition. Format: subcellular.
Test [3] addresses T1, Cathepsin K (Homo sapiens) (UniProt P43235).
T1 sequence (whole entry): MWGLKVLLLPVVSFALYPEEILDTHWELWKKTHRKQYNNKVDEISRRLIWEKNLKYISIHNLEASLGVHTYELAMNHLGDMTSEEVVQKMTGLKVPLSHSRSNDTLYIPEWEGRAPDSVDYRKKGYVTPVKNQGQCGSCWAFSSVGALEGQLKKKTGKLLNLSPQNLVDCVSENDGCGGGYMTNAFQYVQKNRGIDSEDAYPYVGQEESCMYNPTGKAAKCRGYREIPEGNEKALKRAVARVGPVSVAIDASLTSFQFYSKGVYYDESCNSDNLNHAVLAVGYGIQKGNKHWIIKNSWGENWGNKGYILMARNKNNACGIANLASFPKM
Put plainly: Inhibition of human cathepsin K […] activity assessed as normalized bradykinin equivalents ratio at 1 uM pre-incubated for 15 mins before bradykinin substrate addition by competitive enzyme immunoassay (reference value: <0.5%). Set-up: scale not given: the % may be the effect or the level left.

In test [4] the target is T1, Cathepsin K (Homo sapiens). The test is described as follows: Inhibition of human cathepsin K […] activity assessed as normalized bradykinin equivalents ratio at 1 uM pre-incubated for 15 mins before kallidin substrate addition by competitive enzyme immunoassay (reference value: <0.5%). Set-up: scale not given: the % may be the effect or the level left.
A further test concerns the target Trypsin (Homo sapiens) (UniProt P07477+P07478+P35030). Put plainly: Inhibition of trypsin (unknown origin) incubated for 30 mins using Abz-Thr-Pro-Arg-Ser-Ala-Leu-Gln-EDDnp substrate. It is filed as protein assay.
The species entered for the next test is Homo sapiens. The test is described as follows: Inhibition of chymotrypsin (unknown origin) incubated for 30 mins using Abz-Thr-Pro-Phe-Ser-Gly-Gln-EDDnp substrate.
For test [5], the target named is T2, Neutrophil elastase (Homo sapiens) (UniProt P08246).
T2 sequence (whole entry): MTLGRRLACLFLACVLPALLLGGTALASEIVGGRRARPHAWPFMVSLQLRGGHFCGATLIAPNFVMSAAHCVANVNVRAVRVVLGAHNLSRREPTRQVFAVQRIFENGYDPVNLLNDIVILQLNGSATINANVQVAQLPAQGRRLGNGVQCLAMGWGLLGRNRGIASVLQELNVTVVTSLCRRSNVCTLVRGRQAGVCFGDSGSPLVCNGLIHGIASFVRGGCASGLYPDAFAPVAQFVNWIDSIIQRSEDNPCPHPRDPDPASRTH
Put plainly: Inhibition of human neutrophil elastase incubated for 30 mins using Abz-Ala-Pro-Glu-Glu-Ile-Met-Arg-Arg-Gln-(3-NO2-Tyr) substrate.

The target in test [6] is 72 kDa type IV collagenase (Homo sapiens) (UniProt P08253). Put plainly: Inhibition of human recombinant MMP-2 expressed in CHO cells incubated for 30 mins by Mca-Arg-Pro-Pro-Gly-Phe-Ser-Ala-Phe-Lys(Dnp) substrate. Format: cell-based.
Chain of 72 kDa type IV collagenase (Homo sapiens) (P08253 110-660 limits assumed): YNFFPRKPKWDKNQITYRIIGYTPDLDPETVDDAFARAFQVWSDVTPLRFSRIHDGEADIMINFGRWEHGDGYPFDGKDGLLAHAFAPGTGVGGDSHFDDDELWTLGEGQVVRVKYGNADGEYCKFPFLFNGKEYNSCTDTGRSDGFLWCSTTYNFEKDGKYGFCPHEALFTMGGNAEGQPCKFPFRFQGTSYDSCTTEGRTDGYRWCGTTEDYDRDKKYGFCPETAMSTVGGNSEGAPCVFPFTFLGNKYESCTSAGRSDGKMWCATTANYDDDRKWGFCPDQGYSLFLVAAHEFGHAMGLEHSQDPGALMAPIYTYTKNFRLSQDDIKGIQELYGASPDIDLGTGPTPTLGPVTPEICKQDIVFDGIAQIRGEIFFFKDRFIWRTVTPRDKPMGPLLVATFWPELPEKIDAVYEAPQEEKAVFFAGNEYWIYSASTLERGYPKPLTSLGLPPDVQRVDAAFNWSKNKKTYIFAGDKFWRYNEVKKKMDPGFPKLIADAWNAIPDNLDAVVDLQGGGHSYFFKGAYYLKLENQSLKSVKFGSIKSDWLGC
The target of test [7] is Cathepsin D (Homo sapiens) (UniProt P07339). The test is described as follows: Inhibition of human cathepsin D incubated for 30 mins using Mca-Gly-Lys-Pro-Ile-Leu-Phe-Phe-Arg-Leu-Lys(Dnp)-D-Arg-NH2 substrate.
Chain of Cathepsin D (Homo sapiens) (P07339 65-162 limits assumed): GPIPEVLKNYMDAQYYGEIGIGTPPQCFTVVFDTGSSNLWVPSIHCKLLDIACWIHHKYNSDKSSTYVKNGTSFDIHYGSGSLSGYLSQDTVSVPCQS
Chain of Cathepsin D (Homo sapiens) (P07339 169-412 limits assumed): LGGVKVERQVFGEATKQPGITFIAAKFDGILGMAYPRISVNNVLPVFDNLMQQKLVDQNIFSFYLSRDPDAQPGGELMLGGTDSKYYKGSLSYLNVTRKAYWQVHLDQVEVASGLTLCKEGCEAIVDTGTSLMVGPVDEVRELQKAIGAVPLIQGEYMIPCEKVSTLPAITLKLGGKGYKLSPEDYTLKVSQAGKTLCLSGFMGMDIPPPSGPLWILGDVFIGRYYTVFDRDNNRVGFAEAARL
The target of test [8] is T3, Pro-cathepsin H (Homo sapiens) (UniProt P09668).
T3 sequence (whole entry): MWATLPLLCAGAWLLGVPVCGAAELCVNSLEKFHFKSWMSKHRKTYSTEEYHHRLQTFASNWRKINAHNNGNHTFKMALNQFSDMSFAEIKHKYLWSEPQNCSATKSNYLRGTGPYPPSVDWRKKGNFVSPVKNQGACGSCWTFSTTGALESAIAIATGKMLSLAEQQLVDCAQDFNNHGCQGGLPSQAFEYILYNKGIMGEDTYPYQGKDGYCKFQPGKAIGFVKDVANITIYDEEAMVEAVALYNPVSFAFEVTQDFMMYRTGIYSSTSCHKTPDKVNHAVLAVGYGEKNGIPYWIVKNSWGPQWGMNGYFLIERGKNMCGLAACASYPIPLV
The test is described as follows: Inhibition of human cathepsin H using fluorogenic AMC-derived peptide substrate assessed as reduction in residual activity preincubated for 30 mins followed by substrate addition.

In test [9] the target is Cathepsin B (Homo sapiens) (UniProt P07858). The test is described as follows: Inhibition of human cathepsin B.
For test [10], the target named is T1, Cathepsin K (Homo sapiens). Put plainly: Inhibition of human cathepsin K using fluorogenic AMC-derived peptide substrate assessed as reduction in residual activity preincubated for 30 mins followed by substrate addition.
In test [11] the target is T4, Procathepsin L (Homo sapiens, UniProt P07711). Put plainly: Inhibition of human cathepsin L using fluorogenic AMC-derived peptide substrate assessed as reduction in residual activity preincubated for 30 mins followed by substrate addition.
Target sequence in this assay (P07711 114-333 limits assumed): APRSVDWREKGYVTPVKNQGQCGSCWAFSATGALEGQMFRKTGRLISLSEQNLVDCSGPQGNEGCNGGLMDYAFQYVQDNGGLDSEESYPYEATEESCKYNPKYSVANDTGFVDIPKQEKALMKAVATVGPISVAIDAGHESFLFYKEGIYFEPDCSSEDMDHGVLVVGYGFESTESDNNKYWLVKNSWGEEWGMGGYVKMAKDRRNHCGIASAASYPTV
Test [12] addresses T5, Cathepsin S (Homo sapiens, UniProt P25774). The test is described as follows: Reversible inhibition of human cathepsin S at 600 uM preincubated for 30 mins followed by Biot-(PEG)2-Ahx-LeuValGly-DMK addition measured after 1 hr by chemiluminescence assay.
Target sequence in this assay (P25774 115-331 limits assumed): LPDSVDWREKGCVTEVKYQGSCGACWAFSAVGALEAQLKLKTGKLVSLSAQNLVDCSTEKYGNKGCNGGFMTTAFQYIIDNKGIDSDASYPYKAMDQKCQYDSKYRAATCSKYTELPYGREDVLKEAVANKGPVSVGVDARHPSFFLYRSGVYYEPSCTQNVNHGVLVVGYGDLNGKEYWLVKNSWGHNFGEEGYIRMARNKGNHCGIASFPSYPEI
For test [13], the target named is T5, Cathepsin S. Put plainly: (§1) Reversible competitive inhibition of human cathepsin S using fluorogenic AMC-derived peptide substrate assessed as reduction in residual activity at pH 5.5 preincubated for 30 mins followed by substrate addition. In short, it runs like this: (§2)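 Ki values for cathepsin S determined at pH 5.5 and again at pH 7.4, a pH at which this enzyme stays stable and active, to compare the two conditions.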
Target sequence in this assay (P25774 115-331 limits assumed): as above

For test [14], the target named is Cathepsin S (Mus musculus) (UniProt O70370). The test is described as follows: Inhibition of cathepsin S in C57/Bl6 mouse spleen lysate using Z-Val-Leu-Arg-AMC as substrate at 10 uM preincubated for 30 mins followed by substrate addition. Format: subcellular.
The target in test [15] is T5, Cathepsin S. Put plainly: Reversible inhibition of human cathepsin S at 600 uM in presence of excess Z-LR-AMC.
Target sequence in this assay (P25774 115-331 limits assumed): as above
Test [16] has as its target Cathepsin B (Mus musculus) (UniProt P10605). Put plainly: Inhibition of cathepsin B in C57/Bl6 mouse spleen lysate using Z-Arg-Arg-AMC as substrate at 10 uM preincubated for 30 mins followed by substrate addition. Format: subcellular.
In test [17] the target is T5, Cathepsin S. Described as §1. The following applies: read-out: Ki. In short, it runs like this:
as §2
Target sequence in this assay (P25774 whole entry): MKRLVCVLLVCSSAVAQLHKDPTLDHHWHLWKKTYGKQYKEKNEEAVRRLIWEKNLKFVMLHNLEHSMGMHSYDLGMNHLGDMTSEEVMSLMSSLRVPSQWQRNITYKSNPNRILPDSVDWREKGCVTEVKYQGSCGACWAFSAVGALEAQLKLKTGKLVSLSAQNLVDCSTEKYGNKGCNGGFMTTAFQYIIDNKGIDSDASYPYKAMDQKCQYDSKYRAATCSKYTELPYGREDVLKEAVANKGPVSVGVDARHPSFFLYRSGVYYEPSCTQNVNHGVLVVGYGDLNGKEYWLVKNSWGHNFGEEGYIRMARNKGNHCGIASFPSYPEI

Test [18] addresses T5, Cathepsin S. Put plainly: Reversible competitive inhibition of human cathepsin S using fluorogenic AMC-derived peptide substrate assessed as reduction in residual activity at pH 7.4 preincubated for 30 mins followed by substrate addition. The following applies: read-out: Ki. In short, it runs like this: as §2
Target sequence in this assay (P25774 whole entry): as above
For test [19], the target named is T6, Cathepsin K (Homo sapiens, UniProt P43235).
T6 sequence (P43235 whole entry): T1 sequence (whole entry)
The test is described as follows: Reversible competitive inhibition of human cathepsin K using fluorogenic AMC-derived peptide substrate assessed as reduction in residual activity preincubated for 30 mins followed by substrate addition. In short, it runs like this: (§3)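 Inhibition constants (Ki) determined at pH 5.5, with reversibility and competitive mode also assessed.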

The target in test [20] is T4, Procathepsin L. The test is described as follows: Reversible competitive inhibition of human cathepsin L using fluorogenic AMC-derived peptide substrate assessed as reduction in residual activity preincubated for 30 mins followed by substrate addition. In short, it runs like this: as §3
Target sequence in this assay (P07711 whole entry): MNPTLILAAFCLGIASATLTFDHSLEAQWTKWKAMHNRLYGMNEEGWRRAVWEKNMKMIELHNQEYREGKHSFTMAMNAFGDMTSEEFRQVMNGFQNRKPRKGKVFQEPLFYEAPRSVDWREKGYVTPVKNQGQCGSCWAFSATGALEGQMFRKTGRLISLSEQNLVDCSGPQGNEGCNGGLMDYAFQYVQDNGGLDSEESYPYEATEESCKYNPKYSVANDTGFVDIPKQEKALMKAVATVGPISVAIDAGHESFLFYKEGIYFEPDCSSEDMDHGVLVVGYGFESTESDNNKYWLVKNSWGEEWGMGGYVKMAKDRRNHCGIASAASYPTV
For the next test, the target named is T7, Pro-cathepsin H (Homo sapiens, UniProt P09668).
T7 sequence (P09668 whole entry): T3 sequence (whole entry)
Put plainly: Reversible competitive inhibition of human cathepsin H using fluorogenic AMC-derived peptide substrate assessed as reduction in residual activity preincubated for 30 mins followed by substrate addition. The following applies: read-out: Ki.

The target in test [21] is T5, Cathepsin S. The test is described as follows: Inhibition of human cathepsin S using fluorogenic AMC-derived peptide substrate assessed as reduction in residual activity preincubated for 30 mins followed by substrate addition.
Target sequence in this assay (P25774 115-331 limits assumed): as the sequence (P25774 115-331 limits assumed) above
Test [22] concerns the target T6, Cathepsin K. The test is described as follows: Inhibition of human cathepsin K.

Active and inactive are the calls of the source. The calls are words filed in the database; no cut-off is given here.

Chain of Cathepsin B (Mus musculus) (P10605 80-333 limits assumed): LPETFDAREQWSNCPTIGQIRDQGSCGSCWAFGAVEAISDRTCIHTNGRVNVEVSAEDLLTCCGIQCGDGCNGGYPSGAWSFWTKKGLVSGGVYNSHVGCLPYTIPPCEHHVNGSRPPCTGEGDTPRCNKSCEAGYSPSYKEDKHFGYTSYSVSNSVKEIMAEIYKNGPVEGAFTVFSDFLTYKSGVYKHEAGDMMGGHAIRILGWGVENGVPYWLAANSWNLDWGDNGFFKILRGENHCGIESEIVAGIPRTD

Regarding `CC(C)C[C@H](NC(=O)[C@@H]1O[C@H]1C(=O)O)C(=O)NCCCCN=C(N)N`, the inhibition entry in test [1] and in test [2] was “Active” throughout. Moreover, the Activity in [3] and in test [4] was 100% each time.
As a reminder, the Ki is a dissociation constant, usually derived from enzyme kinetics or from competition with a known ligand. Regarding `CSCC[C@H](NC(=O)[C@@H]1CCCN1C(=O)[C@H](Cc1c[nH]cn1)NC(=O)[C@H](Cc1c[nH]c2ccccc12)NC(=O)[C@H](CCCNC(=N)N)NC(=O)CNC(C)=O)C(=O)NNC(=O)N[C@@H](C)C(=O)N1CCC[C@H]1C(=O)N[C@@H](Cc1c[nH]c2ccccc12)C(=O)N[C@@H](CCC(=O)O)C(=O)N[C@H](C)C(=O)N[C@H](CCCNC(=N)N)C(N)=O`, the inhibition result (at Trypsin (Homo sapiens); in the test listed under Homo sapiens; in [5]; in test [6]; in test [7]; on Cathepsin S [15]) was “inactive” each time. Moreover, the inhibition result in test [16] is “inactive”. Further, the inhibition result (in test [8]; in test [9]; in [10]; on Procathepsin L [11]; on Cathepsin S [12]; on Cathepsin S [13]) was “Active” each time. For the same molecule, the inhibition result (in test [14]; at Cathepsin S [21]) was “Active” throughout. The Ki on Cathepsin S [17] came out at 26 nM; on Cathepsin S [18] it was 17 nM; at Cathepsin K [19] it was 3 nM; at Procathepsin L [20], 5 nM; at Pro-cathepsin H it was 7000 nM.
On to `CC(C)(F)C[C@H](N[C@@H](c1ccc(-c2ccc(S(C)(=O)=O)cc2)cc1)C(F)(F)F)C(=O)NC1(C#N)CC1` [ODANACATIB], for which the Ki at Cathepsin K [22] amounted to 0.18 nM.
